These results are taken from ChEMBL document CHEMBL2021791, “Synthesis, structure-activity relationships and biological evaluation of caudatin derivatives as novel anti-hepatitis B virus agents” (Bioorg Med Chem, 2012).

Series [1] deals with Hepatitis B virus. The experiment in a line: Antiviral activity against Hepatitis B virus infected in human HepG2(2.2.15) cells assessed as suppression of HBsAg secretion by ELISA. The series is classed as functional, organism-based.
For series [2], the system named is Hepatitis B virus. The series can be described thus: Antiviral activity against Hepatitis B virus infected in human HepG2(2.2.15) cells assessed as suppression of HbeAg secretion by ELISA. Format: functional, organism-based.
Series [3] relates to Hepatitis B virus. The experiment in a line: Antiviral activity against Hepatitis B virus infected in human HepG2(2.2.15) cells assessed as inhibition of viral DNA replication by RT-PCR analysis. The series is classed as functional, organism-based.
Series [4] in a line: Cytotoxicity against human HepG2(2.2.15) cells by MTT assay. The series is classed as cell-based. The essentials:
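HepG2 2.2.15 cells were exposed to compounds and viability was read by a modified MTT method. CC50 is the concentration giving 50% cytotoxicity. Values are means of at least two experiments.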

Series [5] deals with Hepatitis B virus. The experiment in a line: Selectivity ratio of CC50 for human HepG2(2.2.15) cells to IC50 for Hepatitis B virus infected in human HepG2(2.2.15) cells assessed as suppression of HBeAg secretion. Format: cell-based. As to conditions: read-out: Ratio CC50/IC50. The essentials: (§1)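 The selectivity index was calculated as CC50/IC50. CC50 is MTT cytotoxicity in HepG2 2.2.15 cells. No index was given where a value could not be obtained.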

The test system of series [6] is Hepatitis B virus. The series can be described thus: Selectivity ratio of CC50 for human HepG2(2.2.15) cells to IC50 for Hepatitis B virus infected in human HepG2(2.2.15) cells assessed as inhibition of viral replication. The series is classed as cell-based. The following applies: read-out: Ratio CC50/IC50. The essentials: as §1
The subject of series [7] is Hepatitis B virus. The series can be described thus: Selectivity ratio of CC50 for human HepG2(2.2.15) cells to IC50 for Hepatitis B virus infected in human HepG2.2.15 cells assessed as suppression of HBsAg secretion. The series is classed as cell-based. As to conditions: read-out: Ratio CC50/IC50. The essentials: as §1

In the case of `CC(=O)N1CCC(C(=O)O[C@H]2CC[C@@]3(C)C(=CC[C@]4(O)[C@@H]3C[C@@H](OC(=O)/C=C(\C)C(C)C)[C@@]3(C)[C@]4(O)CC[C@@]3(O)C(C)=O)C2)CC1`, the results for the IC50 in the series with Hepatitis B virus [1], in the series on Hepatitis B virus [2] and in the series on Hepatitis B virus [3] were 93.2 µM, < 62.1 µM and 54.8 µM, respectively. The same compound displayed a 50% cytotoxic concentration (CC50) in series [4] (HepG2(2.2.15) cells) of 62.1 µM. Moreover, the selectivity ratio in the series on Hepatitis B virus [5] was > 1; in the series with Hepatitis B virus [6], 1.1.

On to `CC(=O)[C@]1(O)CC[C@@]2(O)[C@]1(C)[C@H](OC(=O)/C=C(\C)C(C)C)C[C@@H]1[C@@]3(C)CC[C@H](OC(=O)c4cc5ccccc5[nH]4)CC3=CC[C@]12O`, for which the 50% inhibitory concentration (IC50) is 21.7 µM with Hepatitis B virus [1], 33.7 µM with Hepatitis B virus [2] and 3.63 µM in the series with Hepatitis B virus [3]. It took 36.7 µM to reach half-maximal cytotoxicity in series [4] (HepG2(2.2.15) cells) (CC50). Moreover, the selectivity ratio in the series on Hepatitis B virus [7] is 1.7; in the series with Hepatitis B virus [5], 1.1; in the series with Hepatitis B virus [6] it was 10.1.

Turning to `CC(=O)[C@]1(O)CC[C@@]2(O)[C@]1(C)[C@H](OC(=O)/C=C(\C)C(C)C)C[C@@H]1[C@@]3(C)CC[C@H](OC(=O)COCC(=O)O)CC3=CC[C@]12O`, the IC50 is 524 µM in the series on Hepatitis B virus [1], 115 µM in the series on Hepatitis B virus [2] and 164 µM in the series with Hepatitis B virus [3]. This compound also showed a CC50 in series [4] (HepG2(2.2.15) cells) of 274 µM. The selectivity ratio with Hepatitis B virus [5] was 2.4; with Hepatitis B virus [6] it was 1.7.

Take `CC(=O)[C@]1(O)CC[C@@]2(O)[C@]1(C)[C@H](OC(=O)/C=C(\C)C(C)C)C[C@@H]1[C@@]3(C)CC[C@H](OC(=O)/C=C/n4ccnc4)CC3=CC[C@]12O`: the IC50 in the series with Hepatitis B virus [1] came to 18.7 µM; in the series on Hepatitis B virus [2], 13.2 µM; in the series with Hepatitis B virus [3], 7.48 µM. The half-maximal cytotoxic concentration (CC50) in series [4] (HepG2(2.2.15) cells) is > 1460 µM. Besides, the selectivity ratio in the series with Hepatitis B virus [7] was > 78; in the series on Hepatitis B virus [5], > 111; in the series with Hepatitis B virus [6], > 195.

On to `CC(=O)[C@]1(O)CC[C@@]2(O)[C@]1(C)[C@H](OC(=O)/C=C(\C)C(C)C)C[C@@H]1[C@@]3(C)CC[C@H](OC(=O)COc4ccccc4)CC3=CC[C@]12O`, for which the IC50 turned out to be 76.7 µM with Hepatitis B virus [1], 96.1 µM in the series on Hepatitis B virus [2] and 41 µM in the series with Hepatitis B virus [3]. It took 319 µM to reach half-maximal cytotoxicity in series [4] (HepG2(2.2.15) cells) (CC50). Further, the selectivity ratio in the series with Hepatitis B virus [7] came to 4.2; in the series on Hepatitis B virus [5] it was 3.3; in the series with Hepatitis B virus [6], 7.8.

With `CC(=O)[C@]1(O)CC[C@@]2(O)[C@]1(C)[C@H](OC(=O)/C=C(\C)C(C)C)C[C@@H]1[C@@]3(C)CC[C@H](O)CC3=CC[C@]12O` [CAUDATIN], the concentration for half-maximal inhibition (IC50) in the series on Hepatitis B virus [1] is 143 µM; with Hepatitis B virus [2], > 183 µM; in the series with Hepatitis B virus [3] it was 40.6 µM. Moreover, in series [4] (hepg2 2.2.15), half-maximal cytotoxicity (CC50) was put at 245 µM. Further, the values for the selectivity ratio in the series on Hepatitis B virus [7], with Hepatitis B virus [5] and in the series on Hepatitis B virus [6] were 1.7, < 1.3 and 6, respectively.

Turning to `C[C@H](Cn1cnc2c(N)ncnc21)OCP(=O)(O)O` [TENOFOVIR ANHYDROUS], the IC50 in the series on Hepatitis B virus [1] was determined as 1450 µM; in the series on Hepatitis B virus [2], 1240 µM; in the series on Hepatitis B virus [3], 0.77 µM. In series [4] (HepG2(2.2.15) cells), the CC50 is > 1820 µM. Moreover, the selectivity ratio in the series on Hepatitis B virus [7] is > 1.3; in the series on Hepatitis B virus [5], > 1.5; with Hepatitis B virus [6], > 2360.

On to `CC(=O)[C@]1(OC(=O)c2cccnc2)CC[C@@]2(O)[C@]1(C)[C@H](OC(=O)/C=C(\C)C(C)C)C[C@@H]1[C@@]3(C)CC[C@H](OC(=O)c4cccnc4)CC3=CC[C@]12O`, for which the IC50 in the series on Hepatitis B virus [1] was 90 µM; in the series on Hepatitis B virus [2], 135 µM; in the series with Hepatitis B virus [3] it was 24.7 µM. This compound showed a CC50 in series [4] (HepG2(2.2.15) cells) of 602 µM. In addition, the selectivity ratio was > 6.7 in the series with Hepatitis B virus [7], > 2.4 with Hepatitis B virus [5] and > 24.4 in the series with Hepatitis B virus [6].

Consider `CC(=O)[C@]1(OC(=O)/C=C/c2ccc3c(c2)OCO3)CC[C@@]2(O)[C@]1(C)[C@H](OC(=O)/C=C(\C)C(C)C)C[C@@H]1[C@@]3(C)CC[C@H](OC(=O)/C=C/c4ccc5c(c4)OCO5)CC3=CC[C@]12O`, for which the results for the IC50 in the series with Hepatitis B virus [1], in the series with Hepatitis B virus [2] and in the series on Hepatitis B virus [3] were 575 µM, 407 µM and > 201 µM, respectively. Further, the CC50 in series [4] (HepG2(2.2.15) cells) was > 1020 µM. In addition, the values for the selectivity ratio with Hepatitis B virus [7] and in the series with Hepatitis B virus [5] were > 1.8 and > 2.5, respectively.

With `CC(=O)[C@]1(O)CC[C@@]2(O)[C@]1(C)[C@H](OC(=O)/C=C(\C)C(C)C)C[C@@H]1[C@@]3(C)CC[C@H](OC(=O)C(C#N)=C(C)C)CC3=CC[C@]12O`, the results for the half-inhibitory concentration (IC50) with Hepatitis B virus [1], with Hepatitis B virus [2] and with Hepatitis B virus [3] were 136 µM, 221 µM and 30.6 µM, respectively. Moreover, in series [4] (HepG2(2.2.15) cells), half-maximal cytotoxicity (CC50) was put at 452 µM. Moreover, the figures for the selectivity ratio in the series on Hepatitis B virus [7], in the series with Hepatitis B virus [5] and in the series on Hepatitis B virus [6] were 3.3, 2 and 14.8, respectively.

As for `CC(=O)[C@]1(O)CC[C@@]2(O)[C@]1(C)[C@H](OC(=O)/C=C(\C)C(C)C)C[C@@H]1[C@@]3(C)CC[C@H](OC(=O)c4cccnc4)CC3=CC[C@]12OC(=O)c1cccnc1`, the 50% inhibitory concentration (IC50) in the series on Hepatitis B virus [1] worked out at 199 µM; with Hepatitis B virus [2] it was 204 µM; in the series with Hepatitis B virus [3], 97 µM. In series [4] (HepG2(2.2.15) cells), this compound displayed a CC50 of 350 µM. Also, the selectivity ratio in the series on Hepatitis B virus [7] amounted to 1.8; in the series on Hepatitis B virus [5] it was 1.7; in the series with Hepatitis B virus [6], 3.6.

As to `CC(=O)[C@]1(O)CC[C@@]2(O)[C@]1(C)[C@H](OC(=O)/C=C(\C)C(C)C)C[C@@H]1[C@@]3(C)CC[C@H](OC(=O)c4cnccn4)CC3=CC[C@]12O`, the figures for the IC50 in the series with Hepatitis B virus [1], with Hepatitis B virus [2] and with Hepatitis B virus [3] were 95.5 µM, < 50.3 µM and 47.9 µM, respectively. In series [4] (HepG2(2.2.15) cells), the CC50 turned out to be 61.3 µM. For the same compound, the results for the selectivity ratio with Hepatitis B virus [5] and in the series on Hepatitis B virus [6] were > 1.2 and 1.3, respectively.

With `CC(=O)[C@]1(O)CC[C@]23OC(C)(C)O[C@]24CC=C2C[C@@H](O)CC[C@]2(C)[C@H]4C[C@@H](OC(=O)/C=C(\C)C(C)C)[C@@]31C`, the 50% inhibitory concentration (IC50) in the series with Hepatitis B virus [1] was 168 µM; with Hepatitis B virus [2], > 1720 µM; in the series on Hepatitis B virus [3] it was 218 µM. The CC50 in series [4] (HepG2(2.2.15) cells) amounted to 512 µM. In addition, the selectivity ratio worked out at 3 in the series with Hepatitis B virus [7] and 2.3 in the series with Hepatitis B virus [6].
